Data reported in ChEMBL document CHEMBL3097996, “Rational design and synthesis of topoisomerase I and II inhibitors based on oleanolic acid moiety for new anti-cancer drugs” (Bioorg Med Chem, 2014).
Active and inactive are the calls of the source. No cut-off for these calls is given here.

Key:
[1] = target: DNA topoisomerase 2-alpha (Homo sapiens) (UniProt P11388); test: Inhibition of topoisomerase 2 (unknown origin)-mediated kinetoplast DNA decatenation assessed as intensity of supercoiled DNA after 30 mins by agarose gel electrophoresis relative to etoposide
Procedure, shortened: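 kDNA with 2 U topoisomerase II, 37 °C for 30 min, then proteinase K for 15 min at 37 °C and a 1% agarose TAE gel at 1 V/cm. Supercoiled-DNA band intensity was measured, and each compound's value was standardized by dividing it by the etoposide value.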

[2] = target: T1, DNA topoisomerase 1 (Homo sapiens) (UniProt P11387); test: Inhibition of topoisomerase 1 (unknown origin)-mediated relaxation of supercoiled plasmid DNA assessed as intensity of supercoiled DNA after 30 mins by agarose gel electrophoresis relative to camptothecin
T1 sequence (whole entry): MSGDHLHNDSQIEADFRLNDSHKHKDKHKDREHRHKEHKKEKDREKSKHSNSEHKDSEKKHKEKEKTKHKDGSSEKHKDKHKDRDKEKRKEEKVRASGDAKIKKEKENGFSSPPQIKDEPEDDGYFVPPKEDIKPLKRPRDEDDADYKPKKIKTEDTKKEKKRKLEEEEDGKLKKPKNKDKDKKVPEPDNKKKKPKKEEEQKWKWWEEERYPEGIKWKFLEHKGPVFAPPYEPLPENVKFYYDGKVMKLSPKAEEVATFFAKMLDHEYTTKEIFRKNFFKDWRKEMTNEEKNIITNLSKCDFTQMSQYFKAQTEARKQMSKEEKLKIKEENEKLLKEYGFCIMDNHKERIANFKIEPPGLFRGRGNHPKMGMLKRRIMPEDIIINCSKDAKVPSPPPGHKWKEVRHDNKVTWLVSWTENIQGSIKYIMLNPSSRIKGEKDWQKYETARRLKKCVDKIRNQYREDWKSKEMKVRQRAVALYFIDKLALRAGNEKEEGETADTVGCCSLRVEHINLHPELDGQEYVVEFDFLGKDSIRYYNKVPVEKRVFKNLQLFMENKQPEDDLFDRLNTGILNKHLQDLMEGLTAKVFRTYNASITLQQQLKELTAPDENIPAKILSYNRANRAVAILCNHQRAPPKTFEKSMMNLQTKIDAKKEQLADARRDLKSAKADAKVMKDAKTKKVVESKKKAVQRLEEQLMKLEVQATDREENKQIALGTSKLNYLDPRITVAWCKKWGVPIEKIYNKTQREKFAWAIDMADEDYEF
Procedure, shortened: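 Topo I (2 U) relaxation of 250 ng supercoiled plasmid at pH 7.9 in Tris/NaCl/EDTA/BSA/spermidine/glycerol buffer, 37 °C for 30 min, with matched DMSO. Stopped with SDS, proteinase K digestion, 1% agarose TAE gel, ethidium stain. Supercoiled-band intensity of each compound is divided by that of the camptothecin control.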

[3] = target: T1, DNA topoisomerase 1 (Homo sapiens); test: Inhibition of topoisomerase 1 (unknown origin)-mediated relaxation of supercoiled plasmid DNA assessed as concentration of the compound exhibiting activity of 100 uM camptothecin after 30 mins by agarose gel electrophoresis
[4] = target: DNA topoisomerase 2-alpha (Homo sapiens) (UniProt P11388); test: Inhibition of topoisomerase 2 (unknown origin)-mediated kinetoplast DNA decatenation at 100 uM after 30 mins by agarose gel electrophoresis
[5] = target: DNA topoisomerase 2-alpha (Homo sapiens) (UniProt P11388); test: Inhibition of topoisomerase 2 (unknown origin)-mediated kinetoplast DNA decatenation assessed as concentration of the compound exhibiting activity of 100 uM etoposide after 30 mins by agarose gel electrophoresis
[6] = target: T1, DNA topoisomerase 1 (Homo sapiens); test: Inhibition of topoisomerase 1 (unknown origin)-mediated relaxation of supercoiled plasmid DNA at 100 uM after 30 mins by agarose gel electrophoresis

Sequence of DNA topoisomerase 2-alpha (Homo sapiens) (P11388 whole entry): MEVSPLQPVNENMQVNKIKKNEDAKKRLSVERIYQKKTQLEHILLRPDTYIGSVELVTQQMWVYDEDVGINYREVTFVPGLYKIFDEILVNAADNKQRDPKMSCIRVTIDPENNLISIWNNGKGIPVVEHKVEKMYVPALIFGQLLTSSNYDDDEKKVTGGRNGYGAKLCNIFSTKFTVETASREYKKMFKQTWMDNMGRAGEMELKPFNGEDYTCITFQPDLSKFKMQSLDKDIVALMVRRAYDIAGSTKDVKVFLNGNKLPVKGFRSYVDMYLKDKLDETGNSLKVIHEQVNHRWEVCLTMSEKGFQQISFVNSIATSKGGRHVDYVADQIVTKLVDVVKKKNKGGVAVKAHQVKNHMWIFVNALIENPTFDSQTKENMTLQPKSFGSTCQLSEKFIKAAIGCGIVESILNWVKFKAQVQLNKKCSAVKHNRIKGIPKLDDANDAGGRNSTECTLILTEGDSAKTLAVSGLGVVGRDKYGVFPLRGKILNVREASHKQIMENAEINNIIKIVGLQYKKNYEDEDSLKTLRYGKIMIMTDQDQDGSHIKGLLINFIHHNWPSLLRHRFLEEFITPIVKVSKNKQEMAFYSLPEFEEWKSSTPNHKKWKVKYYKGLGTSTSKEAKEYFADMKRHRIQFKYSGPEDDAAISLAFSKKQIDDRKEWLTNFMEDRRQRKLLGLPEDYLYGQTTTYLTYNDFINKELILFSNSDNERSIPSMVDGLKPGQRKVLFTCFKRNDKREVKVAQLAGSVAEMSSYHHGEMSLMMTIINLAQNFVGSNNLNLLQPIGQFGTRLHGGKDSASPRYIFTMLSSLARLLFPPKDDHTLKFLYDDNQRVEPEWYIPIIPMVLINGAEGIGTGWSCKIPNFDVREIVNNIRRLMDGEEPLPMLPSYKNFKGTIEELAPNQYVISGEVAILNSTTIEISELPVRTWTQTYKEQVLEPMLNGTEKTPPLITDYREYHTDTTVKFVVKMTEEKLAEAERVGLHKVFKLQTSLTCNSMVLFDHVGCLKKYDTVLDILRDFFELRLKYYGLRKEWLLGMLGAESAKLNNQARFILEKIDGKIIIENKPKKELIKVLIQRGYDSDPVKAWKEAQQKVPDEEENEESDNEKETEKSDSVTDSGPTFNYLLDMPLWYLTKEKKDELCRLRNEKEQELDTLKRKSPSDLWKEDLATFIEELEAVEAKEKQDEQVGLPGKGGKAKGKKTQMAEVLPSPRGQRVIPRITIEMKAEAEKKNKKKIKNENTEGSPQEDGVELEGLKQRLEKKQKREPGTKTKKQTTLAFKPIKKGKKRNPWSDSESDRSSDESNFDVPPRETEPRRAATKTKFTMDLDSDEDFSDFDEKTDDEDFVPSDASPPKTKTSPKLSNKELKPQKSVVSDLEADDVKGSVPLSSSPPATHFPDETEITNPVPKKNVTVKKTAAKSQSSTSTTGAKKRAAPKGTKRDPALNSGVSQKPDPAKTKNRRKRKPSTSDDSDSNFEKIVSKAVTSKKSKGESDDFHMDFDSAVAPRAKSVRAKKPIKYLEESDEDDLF

fold change (FC) [1] | fold change (FC) [2] | Activity [3] [µM] | inhibition [4] | Activity [5] [µM] | inhibition [6] | Structure (SMILES)
0.91 | 1.36 | 23.1 | – | – | – | CC1(C)CC[C@]2(C(=O)NS(=O)(=O)c3ccccc3)CC[C@]3(C)C(=CC[C@@H]4[C@@]5(C)CC[C@H](OC(=O)NS(=O)(=O)c6ccccc6)C(C)(C)[C@@H]5CC[C@]43C)[C@@H]2C1
1.03 | 0.4 | – | Active | – | – | CC1(C)CC[C@]2(C(=O)O)CC[C@]3(C)C(=CC[C@@H]4[C@@]5(C)CC[C@H](OC(=O)Nc6cccc7ccccc67)C(C)(C)[C@@H]5CC[C@]43C)[C@@H]2C1
0.74 | 0.84 | 265 | – | 276 | – | CC1(C)CC[C@]2(C(=O)O)CC[C@]3(C)C(=CC[C@@H]4[C@@]5(C)CC[C@H](O)C(C)(C)[C@@H]5CC[C@]43C)[C@@H]2C1
1.26 | 1.57 | 15.2 | – | 53 | – | C=CCNC(=O)O[C@H]1CC[C@]2(C)[C@H]3CC=C4[C@@H]5CC(C)(C)CC[C@]5(C(=O)O)CC[C@@]4(C)[C@]3(C)CC[C@H]2C1(C)C
1.21 | 1.42 | 25.4 | – | 57 | – | CC1(C)CC[C@]2(C(=O)NCc3ccccc3)CC[C@]3(C)C(=CC[C@@H]4[C@@]5(C)CC[C@H](OC(=O)NCc6ccccc6)C(C)(C)[C@@H]5CC[C@]43C)[C@@H]2C1
1.07 | 1.55 | 17.4 | Active | – | – | CC1(C)CC[C@]2(C(=O)Nc3cccc4ccccc34)CC[C@]3(C)C(=CC[C@@H]4[C@@]5(C)CC[C@H](OC(=O)Nc6cccc7ccccc67)C(C)(C)[C@@H]5CC[C@]43C)[C@@H]2C1
1.12 | 1.64 | 16.1 | – | 68 | – | CC1(C)CC[C@]2(C(=O)O)CC[C@]3(C)C(=CC[C@@H]4[C@@]5(C)CC[C@H](OC(=O)NCc6ccccc6)C(C)(C)[C@@H]5CC[C@]43C)[C@@H]2C1
0.92 | 0.54 | – | – | – | – | CC1(C)CC[C@]2(C(=O)O)CC[C@]3(C)C(=CC[C@@H]4[C@@]5(C)CC[C@H](OS(=O)(=O)c6ccccc6)C(C)(C)[C@@H]5CC[C@]43C)[C@@H]2C1
1.21 | 0.79 | – | – | 46.5 | – | CC1(C)CC[C@]2(C(=O)O)CC[C@]3(C)C(=CC[C@@H]4[C@@]5(C)CC[C@H](OC(=O)Nc6ccc(-c7ccccc7)cc6)C(C)(C)[C@@H]5CC[C@]43C)[C@@H]2C1
1.07 | 0.98 | – | Active | – | Active | CC1(C)CC[C@]2(C(=O)NCc3ccccc3)CC[C@]3(C)C(=CC[C@@H]4[C@@]5(C)CC[C@H](O)C(C)(C)[C@@H]5CC[C@]43C)[C@@H]2C1
– | – | – | Active | – | – | COc1cc([C@@H]2c3cc4c(cc3[C@@H](O[C@@H]3O[C@@H]5CO[C@@H](C)O[C@H]5[C@H](O)[C@H]3O)[C@H]3COC(=O)[C@H]23)OCO4)cc(OC)c1O
